Assay results published in the RNAGym collection of RNA variant scans (doi:10.1126/science.aae0568).
This sample holds only a part of the variants without activity.

B1: tRNA (parent)
chain: GUUCCGUUGGCGUAAUGGUAACGCGUCUCCCUCCUAAGGAGAAGACUGCGGGUUCGAGUCCCGUACGGAACG

Variants of: B1
Assay: yeast fitness relative to wild type (ratio to wild type); higher = fitter; tRNA-Arg(CCU), competitive growth, 37 C, YPD
In short: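 Gene amplicons from the start population and from each of six end populations were read by 100-nucleotide paired-end sequencing. Those end populations came from pooled Saccharomyces cerevisiae strains carrying tRNA-Arg(CCU) gene variants at the native locus, competed in YPD at 37°C for 24 hours. Fitness relative to wild type was worked out from changes in genotype frequencies. Genotypes needed ≥ 100 starting reads, and estimates < 0.5 were set to 0.5.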

Variant | yeast fitness
G23A C27U C29U G39A G58A A65C | ≤ 0.5
C22U U59A | 0.705
C22U C60U C61A G63C A65U | ≤ 0.5
C22U C30A U64A | 0.574
C22U U47C | 0.857
C22U U47A | 0.77
G23A C29A G68A | ≤ 0.5
G23A C29U A45U | 0.967
C22U C29G C33U C61U A69C | ≤ 0.5
C22U U32G C34U A40G C49U C66U | 0.552
G23A A43U G50A U54G G68C | ≤ 0.5
C22U G38C | 0.747
C22U G23A C66G G67A | ≤ 0.5
G23A C24G C29U G41A | ≤ 0.5
C22U C27U A57G | 0.53
C22U C49U U64A A70U | ≤ 0.5
C22U U32C C33G C55G | ≤ 0.5
G23A C24G G25A G48A | ≤ 0.5
C22U C24G U28A A45C G51A A57C C61U | ≤ 0.5
C22U U47C G52A | ≤ 0.5
C22U C24G U28A A45C A57C C61U | 0.581
C22U U32G C34U A40G A42G C66U | 0.561
C22U U47C G51C C66U | ≤ 0.5
C22U A42U | 0.749

Variant | yeast fitness
C22U C31U C60G A70G | ≤ 0.5
C22U C29U C49A | ≤ 0.5
C22U C29U C33U A37C C55A | 0.615
C22U C30U C33U A45C G56C G68C | ≤ 0.5
C22U G48A U54C | 0.601
C22U G39C | 0.731
C22U G39A | 0.693
C22U G52A C55A C66U | 0.526
C22U G23A C61A | 0.58
C22U C33G G41C | ≤ 0.5
C22U C30U U47A C62U | ≤ 0.5
C22U C24U C60G | ≤ 0.5
C22U C30U A42G C61A | 0.584
G23A A42G A45U G63C U64C | 0.638
C22U C46G C49A U54C G56A C60A A70C | ≤ 0.5
C22U G41A A69C | ≤ 0.5
C22U C24G C55U A65G | ≤ 0.5
G23A C27U A45U | 0.668
C22U A43C | 0.712
C22U C31G C49U | 0.552
C22U C46A C66U | ≤ 0.5
C22U G50U | 0.669
C22U G50A | 0.875
C22U G50C | 0.818

Variant | yeast fitness
C22U U47G U59A | ≤ 0.5
G23A A42C C60U C61G | ≤ 0.5
C22U G23C U26C C30A | 0.507
C22U C29U C33U A37C A43U C55A | ≤ 0.5
G23A A37G | 0.57
C22U C24U U47C | 0.705
C22U C30U C55G | ≤ 0.5
C22U U35C C49U C66U | 0.586
G23A A37C C49U C62U A70G | ≤ 0.5
C22U U32C C46G U53G G68C | 0.544
C22U G38A G67C | ≤ 0.5
C22U U28G A45G | ≤ 0.5
C22U G63C G68U | ≤ 0.5
C22U G23A C46U | ≤ 0.5
C22U U26G U35A A45G G50A | 0.648
C22U C29U G41A C62G | ≤ 0.5
C22U C33G G58A C66U | 0.595
C22U C31G G38A U47A C62U | ≤ 0.5
C22U G41A G50A C55G | ≤ 0.5
G23A A36G C55G | 0.578
C22U G41A A65C | ≤ 0.5
G23A A70C | 0.74
C22U U47C C62U | 0.667
C22U A70U | 0.842

Variant | yeast fitness
G23A C27U C60G | 0.525
C22U G63C | 0.67
G23A A40U | 0.842
C22U C30G | 0.515
C22U C30A | 0.706
C22U C30U | 0.758
C22U G25A G41A C46A A69C | 0.599
C22U C49A A69G | ≤ 0.5
C22U C24G C34U A37G G44A | ≤ 0.5
C22U C24U A36C A45G G56C | ≤ 0.5
C22U C61A | 0.612
C22U C61G | 0.586
C22U U32A C34U C66U | ≤ 0.5
C22U C46G C49A G56A C60A A70C | 0.534
C22U C27A A45G G48C | ≤ 0.5
C22U U35C C49U U53A | ≤ 0.5
C22U G52C C55U A65U | ≤ 0.5
G23A A36G | 0.668
C22U G38C G41C A65G | ≤ 0.5
G23A C27A | 0.821
G23A C24A C31A A36G | ≤ 0.5
C22U U32C A65C | 0.701
G23A C27A U54A G56A C66G | ≤ 0.5
C22U C31G U53A | ≤ 0.5

Variant | yeast fitness
G23A A40C U53C | ≤ 0.5
C22U C27U G56A | 0.51
C22U C33U A43U G52A | ≤ 0.5
C22U C27G A40C | 0.55
C22U G48C G67C | ≤ 0.5
C22U G52A C55A | 0.579
G23A A45U | 0.674
G23A A45C | 0.846
G23A A45G | 0.645
G23A A40U C49U C60A G63A | ≤ 0.5
G23A C27U A65U | 0.658
C22U G67U | 0.808
C22U G67A | 0.78
C22U C31G C33A G38A U47A | ≤ 0.5
C22U U28C C29G C33A C60A A70C | ≤ 0.5
C22U G23C C24A C49U C62U A69C | 0.683
G23A C24A C31A A36G G44A C60U C62A | ≤ 0.5
C22U C60G A70G | ≤ 0.5
C22U U26C G63U | ≤ 0.5
C22U C62G | 0.778
C22U C62A | 0.856
C22U C62U | 0.867
C22U C30U U47C U54A | ≤ 0.5
C22U C49G U53A G63C | 0.609

Variant | yeast fitness
C22U C34G A36U U47C A65C | ≤ 0.5
C22U C34U A36U U53C | ≤ 0.5
C22U C29G C34G A42U U54C G56A | ≤ 0.5
C22U U35C A69C | 0.565
G23A C27U A69G | ≤ 0.5
C22U G25A A36G G51A C66U | ≤ 0.5
C22U C49G U53A A65G | ≤ 0.5
C22U U54A C55U G63A | 0.54
G23A C27U C34U A45C | ≤ 0.5
C22U C27U G44C | 0.659
C22U C24U U35A A42C A57C | 0.638
C22U C24G C30U G44A G56A | ≤ 0.5
G23A A43G A70U | 0.648
C22U G38A A40C | 0.541
C22U G25A A42C C49G U59A A65U | ≤ 0.5
C22U C55G A70C | 0.558
G23A A36G A69C | 0.708
C22U A42G C61U | 0.612
G23A C24G U32G | 0.609
G23A C29G A65G | ≤ 0.5
C22U U47A C60U G67C A69U | ≤ 0.5
C22U U64C | 0.977
C22U U26A C49U A65U | ≤ 0.5
C22U C27G G41A C55U | ≤ 0.5

Variant | yeast fitness
C22U U54C C55A A65G C66U | ≤ 0.5
C22U G58C C61A | ≤ 0.5
C22U U32C C55A | ≤ 0.5
C22U C46G | 0.835
C22U C46A | 0.975
C22U C46U | 0.995
C22U A65C | 0.708
C22U A65G | 0.835
C22U A65U | 0.748
C22U U47C G51C | 0.54
C22U C24A A42U C61U | 0.562
C22U U32A | 0.733
C22U C24A A43C C55U | ≤ 0.5
C22U C33G C55G | 0.537
C22U U35A G52A | ≤ 0.5
C22U G38A C55U G68C | ≤ 0.5
C22U C33U C34A G38C | ≤ 0.5
C22U C29A C34A G41C A45C U47A C55A | ≤ 0.5
C22U G68U | 0.845
G23A C29A C31G | 0.664
C22U G58C C62G G63C | ≤ 0.5
C22U A57U C66U | 0.553
C22U G41A | 0.706
